In ChEMBL document CHEMBL1138915, “Pharmacophore based receptor modeling: the case of adenosine A3 receptor antagonists. An approach to the optimization of protein models” (J Med Chem, 2006):

Legend:
Type in all cases: cell-based
[1] = target: T1, Adenosine receptor A1 (Homo sapiens) (UniProt P30542); assay: (§1) Displacement of [3H]DPCPX from human adenosine A1 receptor expressed in CHO cells; design: concentration or dose not given beside the values; settings: concentration not given here
T1 sequence (whole entry): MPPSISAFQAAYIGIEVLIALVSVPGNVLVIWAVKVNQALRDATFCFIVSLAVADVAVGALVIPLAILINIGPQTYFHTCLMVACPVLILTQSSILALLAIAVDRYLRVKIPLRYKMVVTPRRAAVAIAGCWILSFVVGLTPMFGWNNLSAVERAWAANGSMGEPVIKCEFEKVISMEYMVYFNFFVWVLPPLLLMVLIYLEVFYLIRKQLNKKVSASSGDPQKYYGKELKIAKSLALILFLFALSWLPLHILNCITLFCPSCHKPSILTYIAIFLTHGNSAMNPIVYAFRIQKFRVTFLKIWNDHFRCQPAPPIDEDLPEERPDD
How it was run: (§2)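 Membranes from transfected CHO cells (50 µg protein/assay) in 50 mM Tris-HCl pH 7.4, incubated 120 min at 25 °C with 1 nM radioligand and at least six to eight test concentrations. Nonspecific binding with 10 µM CHA. Filtration on GF/B filters and scintillation counting. Ki from IC50 by Cheng-Prusoff, nonlinear least-squares fitting.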

[2] = target: T2, Adenosine receptor A1 (Homo sapiens, UniProt P30542); assay: as §1; how it was run: as §2
T2 sequence (P30542 whole entry): T1 sequence (whole entry)

[3] = target: T3, Adenosine receptor A2b (Homo sapiens) (UniProt P29275); assay: (§3) Displacement of [3H]MRE 2029F20 from human adenosine A2B receptor expressed in CHO cells; design: concentration or dose not given beside the values; settings: concentration not given here
T3 sequence (whole entry): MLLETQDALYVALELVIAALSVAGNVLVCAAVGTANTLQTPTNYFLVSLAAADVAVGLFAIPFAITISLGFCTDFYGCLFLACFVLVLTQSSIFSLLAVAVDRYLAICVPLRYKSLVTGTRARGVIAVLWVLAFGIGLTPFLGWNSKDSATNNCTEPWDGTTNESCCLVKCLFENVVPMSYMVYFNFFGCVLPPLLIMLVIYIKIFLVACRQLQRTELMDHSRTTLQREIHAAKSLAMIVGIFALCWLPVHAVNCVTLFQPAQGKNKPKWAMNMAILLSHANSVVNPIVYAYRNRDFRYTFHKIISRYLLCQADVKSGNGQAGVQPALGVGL
How it was run: (§4)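 Run 60 min at 25 °C in 50 mM Tris-HCl, 10 mM MgCl2, 1 mM EDTA, 0.1 mM benzamidine, pH 7.4, with 2 IU/mL adenosine deaminase, 40 nM radioligand and CHO membranes (20 µg protein/assay). At least six to eight test concentrations. Nonspecific binding with 100 µM NECA. Filtration and counting, Ki by Cheng-Prusoff.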

[4] = target: T4, Adenosine receptor A2b (Homo sapiens, UniProt P29275); assay: as §3; how it was run: as §4
T4 sequence (P29275 whole entry): T3 sequence (whole entry)

[5] = target: T5, Adenosine receptor A3 (Homo sapiens, UniProt P0DMS8); assay: Displacement of [3H]MRE 3008F20 from human adenosine A3 receptor expressed in CHO cells
T5 sequence (P0DMS8 whole entry): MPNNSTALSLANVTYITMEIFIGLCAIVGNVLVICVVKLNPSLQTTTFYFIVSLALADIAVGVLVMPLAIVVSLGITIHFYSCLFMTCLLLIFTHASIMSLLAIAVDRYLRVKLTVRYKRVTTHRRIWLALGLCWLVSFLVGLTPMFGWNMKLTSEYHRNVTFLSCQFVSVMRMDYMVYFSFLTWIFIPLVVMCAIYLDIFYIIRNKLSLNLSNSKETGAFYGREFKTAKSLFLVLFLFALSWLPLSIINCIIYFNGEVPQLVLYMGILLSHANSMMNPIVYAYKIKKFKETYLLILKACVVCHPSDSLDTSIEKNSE

[6] = target: Adenosine receptor A2a (Homo sapiens, UniProt P29274); assay: Displacement of [3H]ZM241385 from human adenosine A2A receptor expressed in CHO cells; settings: for inhibition: concentration not given here
How it was run: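 CHO-derived membranes (50 µg protein/assay) in 50 mM Tris-HCl, 10 mM MgCl2, pH 7.4, competed with at least six to eight compound concentrations for 60 min at 25 °C. Nonspecific binding defined by 1 µM ZM 241385. Bound ligand collected on GF/B filters and counted. Ki derived from IC50 via Cheng-Prusoff.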

Sequence of Adenosine receptor A2a (P29274 whole entry): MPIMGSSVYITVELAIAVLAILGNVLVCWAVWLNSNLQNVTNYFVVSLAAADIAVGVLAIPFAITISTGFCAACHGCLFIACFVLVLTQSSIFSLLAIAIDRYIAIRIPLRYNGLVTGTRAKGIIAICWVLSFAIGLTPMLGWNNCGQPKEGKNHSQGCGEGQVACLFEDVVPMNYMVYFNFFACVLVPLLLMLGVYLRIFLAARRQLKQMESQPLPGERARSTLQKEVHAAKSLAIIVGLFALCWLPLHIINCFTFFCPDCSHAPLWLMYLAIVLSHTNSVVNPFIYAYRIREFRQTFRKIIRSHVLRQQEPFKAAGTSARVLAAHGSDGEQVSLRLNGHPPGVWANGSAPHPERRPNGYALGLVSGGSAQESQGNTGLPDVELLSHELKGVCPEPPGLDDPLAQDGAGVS

## O=C(Nc1ccncc1)Nc1nc2nn(CCOCc3ccccc3)cc2c2nc(-c3ccco3)nn12
[1]
  inhibition: 71%
[2]
  Ki: > 1000 nM
[3]
  inhibition: 65%
[4]
  Ki: > 1000 nM
[5]
  Ki: 27 nM
[6]
  Ki: > 1000 nM
  inhibition: 97%

## CCn1cc2c(n1)N=C(NC(=O)Nc1ccc(C)cc1)N1N=C(c3ccco3)NC21 (stereo unspecified)
[5]
  Ki: 0.14 nM

## O=C(Nc1ccncc1)Nc1nc2nn(CCO)cc2c2nc(-c3ccco3)nn12
[1]
  inhibition: 74%
[2]
  Ki: > 1000 nM
[3]
  inhibition: 71%
[4]
  Ki: > 1000 nM
[5]
  Ki: 5.1 nM
[6]
  Ki: > 1000 nM
  inhibition: 96%

## CCCOC(=O)c1c(-c2ccccc2)nc(CC)c(C(=O)OCC)c1CCC
[5]
  Ki: 19 nM

## CCCOC(=O)c1c(-c2ccccc2)nc(CC)c(C(=O)OCC)c1CC
[5]
  Ki: 8.3 nM

## CCOC(=O)c1c(-c2ccccc2)nc(C)c(C(=O)SCC)c1C
[5]
  Ki: 20 nM

## CCOC(=O)c1c(C)nc(-c2ccccc2)c(C(=O)OCC)c1CC
[5]
  Ki: 180 nM

## O=C(Nc1ccncc1)Nc1nc2nn(CCCO)cc2c2nc(-c3ccco3)nn12
[2]
  Ki: 350 nM
[3]
  inhibition: 73%
[4]
  Ki: > 1000 nM
[5]
  Ki: 2 nM
[6]
  Ki: > 1000 nM
  inhibition: 95%

## CCOC(=O)c1c(-c2ccccc2)nc(CC)c(C(=O)SCC)c1CC
[5]
  Ki: 13.4 nM

## O=C(Nc1cccnc1)Nc1nc2nn(CCO)cc2c2nc(-c3ccco3)nn12
[1]
  inhibition: 92%
[2]
  Ki: > 1000 nM
[3]
  inhibition: 99%
[4]
  Ki: > 1000 nM
[5]
  Ki: 34 nM
[6]
  Ki: > 1000 nM
  inhibition: 93%

## Cc1cccnc1-c1nc(NC(=O)Nc2ccccc2)c2ccccc2n1
[5]
  Ki: 260 nM

## CCOC(=O)c1c(CC)c(C(=O)OCC)c(-c2ccccc2)[n+](C)c1C
[5]
  Ki: 380 nM

## CCOC(=O)c1c(CC)nc(-c2ccccc2)c(C(=O)OCC)c1CC
[5]
  Ki: 120 nM

## O=C(Nc1ccncc1)Nc1nc2nn(CCCOCc3ccccc3)cc2c2nc(-c3ccco3)nn12
[1]
  inhibition: 74%
[2]
  Ki: > 1000 nM
[3]
  inhibition: 66%
[4]
  Ki: > 1000 nM
[5]
  Ki: 14 nM
[6]
  Ki: > 1000 nM
  inhibition: 89%

## CCn1cc2c(nc(NC(=O)Nc3ccc(F)cc3)n3nc(-c4ccco4)nc23)n1
[5]
  Ki: 0.86 nM

## CCCc1c(C(=O)SCC)c(C)nc(-c2ccccc2)c1C(=O)OCC
[5]
  Ki: 194 nM

## O=C(Nc1cccnc1)Nc1nc2nn(CCOCc3ccccc3)cc2c2nc(-c3ccco3)nn12
[1]
  inhibition: 85%
[2]
  Ki: > 1000 nM
[3]
  inhibition: 58%
[4]
  Ki: > 1000 nM
[5]
  Ki: 9 nM
[6]
  Ki: > 1000 nM
  inhibition: 82%

## CCCOC(=O)c1c(C)nc(-c2ccccc2)c(C(=O)OCC)c1C
[5]
  Ki: 210 nM

## CCCOC(=O)c1c(CC)nc(-c2cccc(Cl)c2)c(C(=O)OCCC)c1CC
[5]
  Ki: 7.9 nM

## CCn1cc2c(nc(NC(=O)Nc3ccccc3OC)n3nc(-c4ccco4)nc23)n1
[5]
  Ki: 0.56 nM

## O=C(Nc1ccccc1)Nc1ncnc2ccccc12
[5]; cho
  Ki: 1200 nM
